Measurements of several laboratories.
Each line is one published result; the experiments were not run side by side.
Target: Mitogen-activated protein kinase kinase kinase 20 (MAP3K20, Homo sapiens, UniProt Q9NYL2)

| SMILES | assay | conditions | quantity | value |
| --- | --- | --- | --- | --- |
| Nc1ncc(-c2nc(N3CCOCC3)nc(N3CCOCC3)n2)c(C(F)F)n1 | binding, competition with immobilised ligand | 10 µM | remaining binding | 80% |
| COc1cc(Nc2ncc(F)c(Nc3ccc4c(n3)NC(=O)C(C)(C)O4)n2)cc(OC)c1OC | binding | 10 µM | inhibition | 44% |
| Cn1cc(-c2cc(F)cc(N3CCn4c(cc5c4CCCC5)C3=O)c2CO)cc(Nc2ccc(N3CCN(C4COC4)CC3)cn2)c1=O | enzyme activity, inhibitor | 0.1 µM | inhibition | -3% |
| Cc1ccc(C(=O)Nc2ccc(CN3CCN(C)CC3)c(C(F)(F)F)c2)cc1C#Cc1cnc2cccnn12 | thermal stability, DSF | 10 µM | ΔTm | 15 °C |
| Cn1cc(-c2cccc(N3CCc4c(sc5c4CC(C)(C)C5)C3=O)c2CO)cc(Nc2ccncn2)c1=O | enzyme activity, inhibitor | 1 µM | inhibition | -1% |
| Cc1nn(C)cc1-c1nc2c(N3CCN(Cc4ccc(Cl)cc4)CC3)c(Cl)cnc2[nH]1 | binding, competition with immobilised ligand | 1 µM | remaining binding | 71% |
| O=c1[nH]c2ccccc2n1C1CCN(Cc2ccc(-c3[nH]c4cc5ncnc5cc4nc3-c3ccccc3)cc2)CC1 | cell-free assay | 0.5 µM | remaining signal | 106% |
| COc1ncccc1-c1cnn2ccc(N3CCN(C(=O)OC(C)C)CC3)nc12 | binding, competition with immobilised ligand | 1 µM | remaining binding | 78% |
| Cn1cncc1[C@](O)(COc1ccc(C#N)cc1-c1ccc(OC(F)(F)F)cc1)c1ccc(C#N)cc1 | cell-free assay, competition with immobilised ligand | 1 µM | remaining binding | 100% |
| CC(C)(C)c1cc(C=C(C#N)C#N)cc(Br)c1O | enzyme activity, inhibitor | 0.5 µM | remaining activity | 91.2% |
